Pf gamet viab: inhibitors of late stage P. falciparum gametocyte viability; P. falciparum stage V gametocytes, ATP luminescence, 24 h; inhibition, % at 10.9 µM; actives 0.065% (n = 150,000); AID 743093;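 active = inhibition above the mean plus 3 SD of compounds within the control limits, set per campaign, cut at about 38% in these data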;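 also: 0% = DMSO wells and 100% = medium only without gametocytes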
STAT1 activator: activators of IFN-gamma induced STAT1 signaling | NIH 3T3 STAT1-luciferase reporter, luminescence; 100% = IFN-gamma alone, no compound | activation (% of control), % at 5.5 µM | actives 2.6% (n = 200,000);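 active = activation above the screen-wide mean activation plus 3 SD, cut at about 130% in these data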;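 also: raw ratio to IFN-gamma control signal so 100% means no change and 0% no light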
APP 5'UTR act: activates APP 5'UTR luciferase reporter; SH-SY5Y APP 5'UTR luciferase reporter, luminescence; zero percent = DMSO vehicle wells; activation, % at 2 µM; actives 1% (n = 190,000);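 active = activation above a set limit, based on mean plus 3 SD of controls, cut at about 140% in these data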
FLuc inh counter: inhibits firefly luciferase, flagging false hits in luciferase inhibition screens; actives 1.5% (n = 200,000); ATPLite firefly luciferase biochemical luminescence, 10 min; inhibition, % at 10 µM;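 active = inhibition above about 50% when tested at 10 µM, limit read from the data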
Target sequence (P08659 whole entry, looked up): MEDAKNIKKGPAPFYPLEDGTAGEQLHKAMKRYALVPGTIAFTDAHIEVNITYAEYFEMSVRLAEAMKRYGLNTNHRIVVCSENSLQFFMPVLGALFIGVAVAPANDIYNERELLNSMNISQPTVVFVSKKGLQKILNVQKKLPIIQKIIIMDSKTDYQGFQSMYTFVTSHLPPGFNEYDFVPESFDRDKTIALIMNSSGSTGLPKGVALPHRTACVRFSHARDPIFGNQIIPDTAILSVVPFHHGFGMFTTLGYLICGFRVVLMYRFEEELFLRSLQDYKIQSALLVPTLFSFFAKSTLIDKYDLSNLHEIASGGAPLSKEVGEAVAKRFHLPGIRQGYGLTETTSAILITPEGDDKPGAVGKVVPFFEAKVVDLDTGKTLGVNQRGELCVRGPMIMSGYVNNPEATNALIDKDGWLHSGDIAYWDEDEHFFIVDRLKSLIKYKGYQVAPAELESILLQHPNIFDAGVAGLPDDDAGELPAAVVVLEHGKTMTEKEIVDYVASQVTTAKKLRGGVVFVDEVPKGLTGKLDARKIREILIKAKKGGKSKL
NF-kB neuron act: raises NF-kB expression in human neuronal cells. NF-kB reporter expression; hits give high values. fold change at 12.5 µM. actives 1.6% (n = 190,000). AID 1239; in the data active = fold change above about 3.3
FLuc act counter: firefly luciferase counter-screen for stimulation assays; P08659; 200,000 tested, under 10 active; ATPlite luciferase biochemical, luminescence, 10 min; 0 = ATP-free wells, 1 = DMSO control; activation factor at 10 µM;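 active = luciferase activation factor, scaled between plate controls, of at least 2 with compound at 10 µM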
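System: cell-free luciferase reagent; medium: PBS as buffer for the ATP substrate; doses: test compounds dosed from 2 mM stocks in 100% DMSO; incubation: 10 min, room temperature; measured by: luminescence from luciferase reaction; read-out: luciferase activation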
STAT1 activ conf: confirmation of STAT1 signaling activators. shares compounds with STAT1 activator. NIH 3T3 STAT1-luciferase reporter, IFN-gamma potentiation, luminescence; 100% = IFN-gamma EC80 alone, no compound. activation (% of control), % at 5.7 µM. actives 97% (n = 1,200);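 active = activation above a set limit carried over from the earlier primary STAT1 screen, cut at about 140% in these data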;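 also: simple ratio to median IFN-gamma plus DMSO wells so 0% means no light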
NFkB act: NF-kappaB activation in STAT1 activator counter-screen. shares compounds with STAT1 activator. HEK293T NF-kB luciferase reporter, TNF-alpha stimulated, luminescence; 100% = TNF-alpha with vehicle only. activation (% of control), % at 5.7 µM. actives 43% (n = 1,200). AID 1306;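 active = activation above the mean of solvent-only control wells plus 3 SD, set per campaign, cut at about 130% in these data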;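 also: TNF-alpha given at a submaximal dose yielding about 80% of full reporter signal; values are well signal over median control so 100% means no change and 0% no light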
STAT3 act STAT1c: human STAT3 activation in STAT1 activator counter-screen | shares compounds with STAT1 activator | U3A cells STAT3-luciferase reporter, IL-6, luminescence; cells lack STAT1; 100 = IL-6 alone, no compound effect | activation (% of control), % at 5.7 µM | actives 46% (n = 1,200) | AID 1316;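 active = activation above the solvent-only control well mean plus 3 SD, set per plate batch, cut at about 110% in these data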;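 also: 0% = no luminescence and 100% = median IL-6 plus DMSO wells; higher means more STAT3 reporter activation so hits are non-selective activators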
* hit, by the source's call. In the library only some 3.5% were active in any assay of this set; here they are far more common.

`Cc1ccc(NC(=O)c2ccc(OC(=O)COc3ccc(Cl)cc3C)cc2)cc1` gave Pf gamet viab 12, STAT1 activator 159*, APP 5'UTR act 88, FLuc inh counter -1, NF-kB neuron act 1.4, FLuc act counter 1, STAT1 activ conf 167*, NFkB act 128 and STAT3 act STAT1c 119*.
Screening O=C(Cc1ccccc1)Nc1cc2c(cc1Cl)OCCCO2 returned Pf gamet viab 2.
Screening NC(=O)CC[C@@H]1NC(=O)C(Cc2ccc(O)cc2)NC(=O)c2cc([N+](=O)[O-])cc(F)c2NCCC[C@@H](C(N)=O)NC1=O (some centres undefined) returned STAT1 activator 96, APP 5'UTR act -9, FLuc inh counter 0, NF-kB neuron act 1.5 and FLuc act counter 1.
`CC(C)(C)C(=O)COC(=O)c1cccc(NC(=O)c2ccco2)c1` gave Pf gamet viab 20, STAT1 activator 113, APP 5'UTR act 16, FLuc inh counter -5, NF-kB neuron act 1.1 and FLuc act counter 1.
O=c1c(Br)c(Br)cnn1-c1ccccc1 was read as Pf gamet viab 22, STAT1 activator 177*, APP 5'UTR act -95, FLuc inh counter -4, NF-kB neuron act 0.23, FLuc act counter 1, STAT1 activ conf 118, NFkB act 120 and STAT3 act STAT1c 91.
Screening COc1cc(SC)ccc1C(=O)Nc1ccc(C)cc1C returned STAT1 activator 153*, APP 5'UTR act 116, FLuc inh counter 36, NF-kB neuron act 4*, FLuc act counter 0.6, STAT1 activ conf 189*, NFkB act 131 and STAT3 act STAT1c 106.
O=C(OCC(=O)N1CCN(c2ccccc2)CC1)c1ccc[n+]([O-])c1 was read as STAT1 activator 99, APP 5'UTR act -1, FLuc inh counter -1, NF-kB neuron act 0.81 and FLuc act counter 1.
`Cc1ccc2nc(/C=C/c3cccc(F)c3)ccc2c1` gave STAT1 activator 194*, APP 5'UTR act 214*, FLuc inh counter 52*, NF-kB neuron act 7.4*, FLuc act counter 0.5, STAT1 activ conf 259*, NFkB act 150* and STAT3 act STAT1c 116*.
`Cc1ccc(NCc2nc3ccccc3n2C)cc1` gave Pf gamet viab 0, STAT1 activator 153*, APP 5'UTR act 175*, FLuc inh counter 70*, NF-kB neuron act 5.3*, FLuc act counter 0.3, STAT1 activ conf 183*, NFkB act 133 and STAT3 act STAT1c 190*.
Screening Cc1cccc(Nc2nc(-c3ccccn3)cs2)n1 returned Pf gamet viab -5, STAT1 activator 191*, APP 5'UTR act 210*, FLuc inh counter 28, NF-kB neuron act 5.6*, FLuc act counter 0.7, STAT1 activ conf 271*, NFkB act 139* and STAT3 act STAT1c 110.
`O=c1[nH]c(CN2CCN(c3ccc(O)cc3)CC2)nc2scc(-c3ccc(Cl)cc3)c12` gave Pf gamet viab 4, STAT1 activator 94, APP 5'UTR act -61, FLuc inh counter -4, NF-kB neuron act 0.8 and FLuc act counter 1.
`c1ccc2c(c1)oc1c(Nc3ccc(CN4CCOCC4)cc3)ncnc12` gave STAT1 activator 158*, APP 5'UTR act 187*, FLuc inh counter 4, NF-kB neuron act 0.41, FLuc act counter 1, STAT1 activ conf 207*, NFkB act 135* and STAT3 act STAT1c 115*.

Screens (PubChem BioAssay)
